From PubChem
HCT116 PTEN-null: growth suppression of PTEN-null HCT116, primary screen, cell-based, CellTiter-Glo | HCT116 PTEN-null viability, 60 h; active compounds read low | viability, % at 10 µM | 1.2% of 140,000 active | AID 827, 2007;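 active means viability at or below a set limit, 4 SD under the median of all tested compounds, cut at about 3.7% in these data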;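 further: PTEN knockout HCT116 line with beta catenin targeted HCT116 as companion control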
HCT116 bCat-KO: primary screen for growth suppressors in beta-catenin knockout HCT116 cells (colon tumor, human); HCT116 beta-catenin knockout viability, CellTiter-Glo, 60 h; active compounds read low; AID 818, 2007; 1.5% of 140,000 active; viability, % at 10 µM;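 active means viability at or under a set limit, the compound median less 4 SD, cut at about 6% in these data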
H69AR growth 86K: proliferation blockers of H69AR lung cancer cells, primary screen, cell-based, human, 86K library; H69AR lung tumor viability, ATP luminescence, 72 h; active compounds read low; viability, % at 10 µM; 6% of 85,000 active; AID 598, 2007;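 active means viability at or below 40%; inactive means viability above 40%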;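 further: multidrug resistant small cell line overexpressing MRP-1 efflux transporter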
HUVEC prolif 384: inhibitors of HUVEC proliferation, primary screen, cell-based, 384-well | CellTiter-Glo luminescence, 72 h; active compounds read low | viability, % at 10 µM (by protocol) | 1.1% of 86,000 active | AID 648, 2007;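 active means viability at or below 30%; inactive means viability above 30%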
Fibroblast inh: antiproliferative effect on LL 47 fibroblasts – human, LL 47 cells, CellTiter-Glo luminescence, primary screen. LL 47 human lung fibroblast viability, ATP luminescence; active compounds read low. viability, % at 10 µM. 1.1% of 85,000 active. AID 719, 2007;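 active means viability at or below 50% in the single dose screen; inactive means viability above 50%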;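 further: compound exposure lasted 72 h before the ATP readout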
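Signal: luminescent ATP detection, CellTiter-Glo; assay system: LL 47 human lung fibroblasts; input: 1,150 cells/well; incubation: overnight cell rest, 72 h compound treatment at 37 °C; measure: % viability versus median cells-only luminescence; medium: IMEM growth medium with 15% fetal bovine serum; dosing: compound addition at 0.1% DMSO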
Each line names hits and unclear results; the compound was inactive in the other large screens. The full list was thinned out, with hits kept by preference.

COc1ccc(C(=O)Nc2nc3ccccc3[nH]2)cc1OC	none
CCCn1nnc(NC(=O)COc2ccc(C3CCCCC3)cc2)n1	none
[N-]=[N+]=NC1C[C@H](n2ccc(=O)[nH]c2=O)O[C@@H]1CO (some centres not stated)	HCT116 PTEN-null 1.0, HCT116 bCat-KO 1.1 (no result: H69AR growth 86K, HUVEC prolif 384, Fibroblast inh)
O=C(c1cc2c(=O)oc3ccccc3c2s1)N1CCN(c2ccccn2)CC1	none (no result: HCT116 PTEN-null, HCT116 bCat-KO)
Cn1cc(C(=O)NC2CCCCCCC2)c(=O)c2cc(S(=O)(=O)N3CCCC3)ccc21	H69AR growth 86K 32, Fibroblast inh 49
Cc1ccc(S(=O)(=O)N2CCN=C2c2ccccc2)cc1C	none
COC1(OC)N=C(N)C2(C#N)C(c3ccc4c(c3)OCO4)C12C#N (configuration not stated)	H69AR growth 86K 33
Cc1cnc(C(=O)OCC(=O)Nc2oc(-c3ccccc3)c(-c3ccccc3)c2C#N)cn1	H69AR growth 86K 33.6
Cc1ccc(C(C)C)c(OCc2nnc(SCC(=O)Nc3ncc(C)s3)n2C)c1	H69AR growth 86K 9.8
COc1ccc(-c2nsc3c(N4CCCC4)ncnc23)cc1	none
CCOC(=O)C1(c2nc(N)cs2)COC(=O)C1 (configuration not stated)	none (no result: Fibroblast inh)
O=C(CCN1CCc2ccccc21)c1ccc2c(c1)OCCO2	none
CC1=C(C)CS(=O)N(S(=O)(=O)c2ccccc2)C1 (configuration not stated)	H69AR growth 86K 1.8, Fibroblast inh 40
Cc1cc(Cl)ccc1OCCCC(=O)NCCN1C(=O)S/C(=C\c2cccnc2)C1=O	none (no result: H69AR growth 86K, HUVEC prolif 384, Fibroblast inh)
CN(C)c1ccc(C(=O)c2ccc(N(C)C)c(N)c2)cc1N	H69AR growth 86K 21.6
COc1cc([N+](=O)[O-])ccc1NC(=S)Nc1cc(C(=O)OC(C)C)cc(C(=O)OC(C)C)c1	none (no result: H69AR growth 86K, HUVEC prolif 384, Fibroblast inh)
Cn1nc(CC(=O)NCc2ccc(F)cc2)c2ccccc2c1=O	none
CCCCCOC(=O)CSc1nnc(-c2ccccc2)c(=O)[nH]1	none (no result: H69AR growth 86K, HUVEC prolif 384, Fibroblast inh)
COc1cc(SC#N)ccc1N=Cc1c(C)[nH]n(-c2ccc(Cl)cc2)c1=O	none (no result: H69AR growth 86K, HUVEC prolif 384, Fibroblast inh)
Cc1[nH]n2c(=O)cc(-c3ccc([N+](=O)[O-])cc3)nc2c1-c1ccccc1	H69AR growth 86K 15, HUVEC prolif 384 8.6 (no result: HCT116 PTEN-null, HCT116 bCat-KO)
CC(=O)Nc1ccc(NC(=O)COC(=O)c2c(C)nn(-c3ccccc3)c2C)cc1	none (no result: H69AR growth 86K, HUVEC prolif 384, Fibroblast inh)
C=CCOC(=O)C1CC=CCC1C(=O)Oc1ccc(F)cc1F (configuration not stated)	none
O=C(Nc1cccc(C(F)(F)F)c1)C12CC3CC(CC(C3)C1)C2	HCT116 PTEN-null 1.0, HCT116 bCat-KO 0.9
COc1ccc(C(=O)C(CN2CCOCC2)c2ccccc2)cc1 (configuration not stated)	HCT116 PTEN-null 1.6, HCT116 bCat-KO 3.4, H69AR growth 86K 0.5, Fibroblast inh 11
CCC1CCCCN1c1nc(-c2cccc(OC)c2O)nc2ccccc12 (configuration not stated)	none
Nc1nc(-c2ccc(Cl)cc2)c(N=Nc2ccc(S(=O)(=O)N3CCOCC3)cc2)s1	HCT116 PTEN-null 3.7 (no result: H69AR growth 86K, HUVEC prolif 384, Fibroblast inh)
N#Cc1ccccc1OCC(=O)Nc1c(C(=O)C2CC2)oc2ccccc12	H69AR growth 86K 7.6
Cc1ccc(-c2[nH]ncc2/C=N/n2c(COc3ccccc3)nc3ccccc3c2=O)cc1	HCT116 PTEN-null 1.9, HCT116 bCat-KO 1.6 (no result: H69AR growth 86K, HUVEC prolif 384, Fibroblast inh)
COc1ccc(C2C(=O)N(CCc3ccccc3)CC(=O)N2C2CCCC2)cc1 (configuration not stated)	H69AR growth 86K 35
COc1cc(NC(=O)C/C(C)=N/NC(=O)C(OC)c2ccccc2)c(OC)cc1Cl (configuration not stated)	none (no result: H69AR growth 86K, HUVEC prolif 384, Fibroblast inh)
CCCCn1c(NC(=O)c2ccccc2Cl)c(C#N)c2nc3ccccc3nc21	H69AR growth 86K 20
O=C(Nc1nc2ccc(S(=O)(=O)N3CCCCC3)cc2s1)C1CCCO1 (configuration not stated)	none
N=c1c2c(-c3ccccc3)c(-c3ccccc3)n(Cc3ccccc3)c2ncn1CCCn1ccnc1	HCT116 PTEN-null 2.0, HCT116 bCat-KO 1.2, H69AR growth 86K -0.2, HUVEC prolif 384 2.3, Fibroblast inh 2.4
Cn1c(=O)[nH]c(=O)c2c1nc1n2CCCN1CCc1ccccc1	none
Cc1oc2c(C)c3oc(=O)c4c(c3cc2c1C)CCCC4	H69AR growth 86K 14 (no result: Fibroblast inh)
O=C(Nc1ccn(-c2ccccc2)n1)c1ccc(S(=O)(=O)N2CCCCCC2)cc1	none
Oc1cnc2ccccc2c1CN1CCOCC1	none
NS(=O)(=O)c1ccc(NC(=O)Cn2ncc3c2-c2ccccc2OC3)cc1	none (no result: H69AR growth 86K, HUVEC prolif 384, Fibroblast inh)
COc1ccc(-c2nsc3c(N4CCN(S(=O)(=O)c5ccccc5)CC4)ncnc23)cc1	H69AR growth 86K 6.2 (no result: HCT116 PTEN-null, HCT116 bCat-KO)
CC1CCN(CC(=O)N2c3ccccc3CCc3ccccc32)CC1	HCT116 PTEN-null 0.8, HCT116 bCat-KO 0.8 (no result: H69AR growth 86K, HUVEC prolif 384, Fibroblast inh)
COc1cc(NS(=O)(=O)c2ccc(C)cc2C)cc(OC)c1OC	H69AR growth 86K 24
CC1(c2ccc(Cl)cc2Cl)OCC(Cn2ccnc2)O1 (configuration not stated)	H69AR growth 86K 34
COc1cccc(OC)c1OCCCOc1ccc(C)cc1Br	none (no result: H69AR growth 86K, HUVEC prolif 384, Fibroblast inh)
CCCCOc1ccc(C(=O)C(CN2CCOCC2)c2ccccc2)cc1 (configuration not stated)	HCT116 PTEN-null 2.0, HCT116 bCat-KO 1.9, H69AR growth 86K 1.0, HUVEC prolif 384 2.3
CC(=O)/C=C/n1c(=S)oc2ccccc21	HCT116 bCat-KO 5.3 (no result: H69AR growth 86K, HUVEC prolif 384, Fibroblast inh)
N#CC1=C(SCC(=O)c2ccc(Cl)cc2)NC2=C(C(=O)CCC2)C1c1ccco1 (configuration not stated)	H69AR growth 86K 13.2
Cc1noc2ncnc(Sc3c(Cl)cccc3Cl)c12	H69AR growth 86K 15.9, Fibroblast inh 48.8
CC(OC(=O)c1cc(-c2cccnc2)nc2ccccc12)C(=O)Nc1ccc2ccccc2c1 (configuration not stated)	none (no result: H69AR growth 86K, HUVEC prolif 384, Fibroblast inh)
Cc1noc(C)c1C(=O)OCC(=O)NC1CC1	none (no result: H69AR growth 86K, HUVEC prolif 384, Fibroblast inh)
CN(c1ccccc1)S(=O)(=O)c1cccc(NC(=O)CC(C)(C)C)c1	none (no result: H69AR growth 86K, HUVEC prolif 384, Fibroblast inh)
COc1ccccc1N1CCN(CC(=O)c2c(C)[nH]c3cc(C)ccc23)CC1	H69AR growth 86K 37.5
CC(C)Cc1ccc(C(C)C(=O)OCC(=O)c2c[nH]c3ccccc23)cc1 (configuration not stated)	H69AR growth 86K 39.0
CC(C)Oc1cccc(C(=O)NC(=S)Nc2ccccc2)c1	none (no result: H69AR growth 86K, HUVEC prolif 384, Fibroblast inh)
Nc1nc(-c2ccccc2)cc(N2CCCCC2)n1	H69AR growth 86K 23
N#CC1=C(SCc2ccccc2Cl)NC(=O)C(C(N)=O)C1 (configuration not stated)	none
O=C(CSc1n[nH]c(-c2ccccc2)n1)c1ccc(O)c(O)c1	H69AR growth 86K 27
COc1cc(C(=O)Nc2nc(-c3cccs3)cs2)cc(OC)c1OC	H69AR growth 86K 14
O=C(N/C(=C/c1ccco1)C(=O)N1CCCCC1)c1cccs1	none (no result: H69AR growth 86K, HUVEC prolif 384, Fibroblast inh)
CCOC(=O)COc1ccc(Br)cc1/C=C\c1[nH]c(=O)[nH]c(=O)c1[N+](=O)[O-]	none (no result: H69AR growth 86K, HUVEC prolif 384, Fibroblast inh)
OCCn1c(Cl)nc2ccccc21	none
CN(C1CCCCC1)S(=O)(=O)c1ccc2c(c1)c(=O)c(C(=O)N1CCc3ccccc3C1)cn2C	H69AR growth 86K 5.9
O=C(N/N=C/C=C/c1ccco1)c1cccnc1	none
